Reference: ChEMBL document CHEMBL1938318, “Design, synthesis and evaluation of novel molecules with a diphenyl ether nucleus as potential antitubercular agents” (Bioorg Med Chem Lett, 2012)
Active and inactive are the calls of the source. No cut-off for these calls is given here.

Tests used:
[1] = tested on: Mycobacterium tuberculosis; assay: Antitubercular activity against Mycobacterium bovis BCG infected in BALB/c mouse assessed as log reduction in CFU in spleen at 25 mg/kg, po qd administered 48 hrs post infection for 6 weeks measured after 6 weeks (reference value: 4.79+/-0.25 log10CFU); format: functional, variant bovis BCG
Outline: (§1)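 Female BALB/c mice infected intravenously with approx. 1 × 10⁵ CFU M. bovis BCG; compound given orally at 25 mg/kg once daily for six weeks, then sacrificed. Lung and spleen homogenates plated on modified Lowenstein-Jensen medium, colonies counted after six weeks at 37 °C; mean log10 CFU per organ versus vehicle-treated group (n = 6–8 mice/group).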

[2] = tested on: Mycobacterium tuberculosis; assay: Antitubercular activity against Mycobacterium bovis BCG infected in BALB/c mouse assessed as log reduction in CFU in lungs at 25 mg/kg, po qd administered 48 hrs post infection for 6 weeks measured after 6 weeks (reference value: 4.64+/-0.17 log10CFU); format: functional, variant bovis BCG; outline: as §1
[3] = tested on: Mycobacterium tuberculosis; assay: Antitubercular activity against Mycobacterium bovis BCG infected in BALB/c mouse assessed as reduction in perivascular accumulation of epitheloid macrophages in lungs at 25 mg/kg, po qd administered 48 hrs post infection for 6 weeks by hematoxylin/eosin staining; format: functional, organism-based; set-up: dose 25 mg/kg; conditions: variant bovis BCG
[4] = tested on: Mycobacterium tuberculosis; assay: Antitubercular activity against Mycobacterium bovis BCG infected in BALB/c mouse assessed as reduction in perivascular accumulation of granulocytes in lungs at 25 mg/kg, po qd administered 48 hrs post infection for 6 weeks by hematoxylin/eosin staining; format: functional, organism-based; set-up: dose 25 mg/kg; conditions: variant bovis BCG
[5] = tested on: Mycobacterium tuberculosis; assay: Antitubercular activity against Mycobacterium bovis BCG infected in BALB/c mouse assessed as reduction in peribronchial accumulation of lymphocytes in lungs at 25 mg/kg, po qd administered 48 hrs post infection for 6 weeks by hematoxylin/eosin staining; format: functional, organism-based; set-up: dose 25 mg/kg; conditions: variant bovis BCG
[6] = tested on: Mycobacterium tuberculosis; assay: Antitubercular activity against Mycobacterium bovis BCG infected in BALB/c mouse assessed as reduction in peribronchial accumulation of epitheloid macrophages in lungs at 25 mg/kg, po qd administered 48 hrs post infection for 6 weeks by hematoxylin/eosin staining; format: functional, organism-based; set-up: dose 25 mg/kg; conditions: variant bovis BCG
[7] = tested on: Mycobacterium tuberculosis; assay: Antitubercular activity against Mycobacterium bovis BCG infected in BALB/c mouse assessed as reduction in perivascular accumulation of lymphocytes in lungs at 25 mg/kg, po qd administered 48 hrs post infection for 6 weeks by hematoxylin/eosin staining; format: functional, organism-based; set-up: dose 25 mg/kg; conditions: variant bovis BCG
[8] = tested on: Mycobacterium tuberculosis; assay: Antitubercular activity against Mycobacterium bovis BCG infected in BALB/c mouse assessed as reduction in peribronchial accumulation of granulocytes in lungs at 25 mg/kg, po qd administered 48 hrs post infection for 6 weeks by hematoxylin/eosin staining; format: functional, organism-based; set-up: dose 25 mg/kg; conditions: variant bovis BCG

Row | SMILES | log10cfu [1] | log10cfu [2] | Activity [3] | Activity [4] | Activity [5] | Activity [6] | Activity [7] | Activity [8]
1 | NNC(=O)c1ccncc1 [ISONIAZID] | 3 | 2 |  |  |  |  |  | 
2 | O=C(Cc1cccc(Oc2ccccc2)c1)Nc1ccc(Cl)c(Cl)c1 | 2 | 2 | Active | Active | Active | Active | Active | Active
